From ChEMBL document CHEMBL4145545, “Synthesis and structure-activity relationships of asymmetric dimeric β-carboline derivatives as potential antitumor agents” (Eur J Med Chem, 2018)
Activity calls are given as the source filed them. The calls are words filed in the database; no cut-off is given here.

Columns and labels:
HepG2 = experiment: Cytotoxicity against human HepG2 cells assessed as cell growth inhibition after 24 hrs by MTT assay; type: functional, cell-based; conditions: HepG2, 24 h
Method in brief: (§1)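 Cell lines grown to log phase in RPMI-1640 with 10% FBS, penicillin and streptomycin. About 10^5 cells/mL were plated and pre-incubated 24 h at 37 °C in 5% CO2. Compounds were given in DMSO, final ≤2% (v/v). MTT read-out was OD at 490 nm. Triplicate wells per concentration, each assay run ≥3 times. IC50 is 50% OD reduction versus untreated cells, calculated by the Logit method. Cisplatin was the reference.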

MCF7 = experiment: Cytotoxicity against human MCF7 cells assessed as cell growth inhibition after 24 hrs by MTT assay; type: functional, cell-based; conditions: MCF7, 24 h; method in brief: as §1
[1] = Cytotoxicity against human BGC cells assessed as cell growth inhibition after 24 hrs by MTT assay; type: functional, cell-based; method in brief: as §1
A-375 = experiment: Cytotoxicity against human A375 cells assessed as cell growth inhibition after 24 hrs by MTT assay; type: functional, cell-based; conditions: A-375, 24 h; method in brief: as §1
HT-29 = experiment: Cytotoxicity against human HT-29 cells assessed as cell growth inhibition after 24 hrs by MTT assay; type: functional, cell-based; conditions: HT-29, 24 h; method in brief: as §1
769-P = experiment: Cytotoxicity against human 769-P cells assessed as cell growth inhibition after 24 hrs by MTT assay; type: functional, cell-based; method in brief: as §1
SK-OV-3 = experiment: Cytotoxicity against human SKOV3 cells assessed as cell growth inhibition after 24 hrs by MTT assay; type: functional, cell-based; conditions: SK-OV-3, 24 h; method in brief: as §1
ECa-109 cell line = experiment: Cytotoxicity against human ECA109 cells assessed as cell growth inhibition after 24 hrs by MTT assay; type: functional, cell-based; conditions: ECa-109, 24 h; method in brief: as §1
[2] = tested on: Lewis lung carcinoma cell line; experiment: Cytotoxicity against mouse LLC cells assessed as cell growth inhibition after 24 hrs by MTT assay; type: functional, cell-based; method in brief: as §1
[3] = Acute toxicity in ip dosed Kunming mouse observed continuously for first 2 hrs, intermittently for next 24 hrs and occasionally thereafter for 14 days; type: organism-based; conditions: in vivo
Method in brief: (§2)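 SPF KM mice, 6-8 weeks, 19-22 g, fasted overnight with water available. Single i.p. dose, 5.0 to 500 mg kg-1 in 0.5% CMC-Na, 10 mice per group (5 male, 5 female). Observed for behaviour, neurotoxic signs and deaths, then killed on day 14 and heart, liver and kidneys inspected macroscopically. LD50 derived graphically.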

Mus musculus [4] = experiment: Neurotoxicity in Kunming mouse assessed as tremble at 5 to 500 mg/kg, ip observed continuously for first 2 hrs, intermittently for next 24 hrs and occasionally thereafter for 14 days; type: toxicity, organism-based; conditions: in vivo; method in brief: as §2
Mus musculus [5] = experiment: Neurotoxicity in Kunming mouse assessed as twitch at 5 to 500 mg/kg, ip observed continuously for first 2 hrs, intermittently for next 24 hrs and occasionally thereafter for 14 days; type: toxicity, organism-based; conditions: in vivo; method in brief: as §2
Mus musculus [6] = experiment: Neurotoxicity in Kunming mouse assessed as jumping behavior at 5 to 500 mg/kg, ip observed continuously for first 2 hrs, intermittently for next 24 hrs and occasionally thereafter for 14 days; type: toxicity, organism-based; conditions: in vivo; method in brief: as §2
Mus musculus [7] = experiment: Neurotoxicity in Kunming mouse assessed as supination at 5 to 500 mg/kg, ip observed continuously for first 2 hrs, intermittently for next 24 hrs and occasionally thereafter for 14 days; type: toxicity, organism-based; conditions: in vivo; method in brief: as §2
Mus musculus [8] = experiment: Acute toxicity in ip dosed Kunming mouse assessed as death at higher dose up to 4 to 8 hrs; type: organism-based; conditions: in vivo; method in brief: as §2
Mus musculus [9] = experiment: Cardiotoxicity in Kunming mouse at 5 to 500 mg/kg, ip after 14 days by macroscopic method; type: toxicity, organism-based; conditions: in vivo, 336 h
Mus musculus [10] = experiment: Nephrotoxicity in Kunming mouse at 5 to 500 mg/kg, ip after 14 days by macroscopic method; type: toxicity, organism-based; conditions: in vivo, 336 h
Mus musculus [11] = experiment: Hepatotoxicity in Kunming mouse at 5 to 500 mg/kg, ip after 14 days by macroscopic method; type: toxicity, organism-based; conditions: in vivo, 336 h
Sarcoma-180 [12] = experiment: Antitumor activity against mouse Sarcoma 180 cells implanted in mouse assessed as tumor growth inhibition at 10 mg/kg, ip administered once per day for 7 consecutive days starting from 24 hrs post tumor inoculation and measured on day 21 post tumor inoculation relative to control; type: functional; conditions: Sarcoma-180, ip, read-out: TGI
Method in brief: (§3)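 Tumor cells were harvested from 7-day donor tumors, and 2×10^6 viable cells/mouse were injected s.c. in the armpit. Groups of 10 female mice received i.p. compound daily for 7 days, starting 24 h after inoculation. Controls were vehicle (negative) and CTX 30 mg/kg (positive). Body weight was recorded every 3 days. On day 21 tumors were excised and weighed, and inhibition was calculated as (C−T)/C×100 from mean tumor weights.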

[13] = tested on: Lewis lung carcinoma cell line; experiment: Antitumor activity against mouse LLC cells implanted in mouse assessed as tumor growth inhibition at 10 mg/kg, ip administered once per day for 7 consecutive days starting from 24 hrs post tumor inoculation and measured on day 21 post tumor inoculation relative to control; type: functional; conditions: read-out: TGI; method in brief: as §3
Sarcoma-180 [14] = experiment: Antitumor activity against mouse Sarcoma 180 cells implanted in mouse assessed as tumor growth inhibition at 30 mg/kg, ip administered once per day for 7 consecutive days starting from 24 hrs post tumor inoculation and measured on day 21 post tumor inoculation relative to control; type: functional; conditions: Sarcoma-180, ip, read-out: TGI
Method in brief: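 Tumour cells passaged in mice for 7 days, then 2 × 10^6 viable cells given s.c. into the armpit of female mice, 10 per group. […] CTX at 30 mg kg-1 as reference, vehicle as negative control. Body weight recorded every 3 days. Tumours excised and weighed on day 21. Inhibition = (C − T)/C × 100, using mean tumour weights.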

Chorioallantoic membrane = experiment: In vivo antiangiogenic activity in chicken embryo chorioallantoic membrane at 50 uM/disc after 48 hrs by microscopic method; type: functional, organism-based; conditions: Gallus gallus
[15] = tested on: Lewis lung carcinoma cell line; experiment: animal or person; conditions: Mus musculus, ip, read-out: TGI

| Structure (SMILES) | IC50 (HepG2) | IC50 (MCF7) | IC50 [1] | IC50 (A-375) | IC50 (HT-29) | IC50 (769-P) | IC50 (SK-OV-3) | IC50 (ECa-109 cell line) | IC50 [2] | also measured |
| --- | --- | --- | --- | --- | --- | --- | --- | --- | --- | --- |
| CCCCn1c2cc(OCCCCn3c4ccccc4c4ccnc(C)c43)ccc2c2ccnc(C)c21.Cl | 15.7 µM | 11.2 µM | 33.6 µM | 14.1 µM | 16.4 µM | 15.3 µM | 21.7 µM | 12.2 µM | 13.3 µM | LD50 at 14 days [3]: 50 mg/kg; Activity (Mus musculus [4]): Non-Toxic; Activity (Mus musculus [5]): Non-Toxic; Activity (Mus musculus [6]): Non-Toxic; Activity (Mus musculus [7]): Non-Toxic; Activity (Mus musculus [8]): Toxic; Activity (Mus musculus [9]): Non-Toxic; Activity (Mus musculus [10]): Non-Toxic; Activity (Mus musculus [11]): Non-Toxic; inhibition in vivo at 10 mg/kg (Sarcoma-180 [12]): 53.3%; inhibition in vivo at 10 mg/kg [13]: 27.2% |
| Cc1nccc2c3ccccc3n(CCCCOc3ccc4c5ccnc(C)c5n(CCCc5ccccc5)c4c3)c12.Cl | 9.1 µM | 4 µM | 7.4 µM | 8.4 µM | 14.1 µM | 9.9 µM | 13.1 µM | 9.9 µM | 4.4 µM | LD50 at 14 days [3]: 150 mg/kg; Activity (Mus musculus [4]): Non-Toxic; Activity (Mus musculus [5]): Non-Toxic; Activity (Mus musculus [6]): Non-Toxic; Activity (Mus musculus [7]): Non-Toxic; Activity (Mus musculus [8]): Toxic; Activity (Mus musculus [9]): Non-Toxic; Activity (Mus musculus [10]): Non-Toxic; Activity (Mus musculus [11]): Non-Toxic; inhibition in vivo at 30 mg/kg (Sarcoma-180 [14]): 36.7% |
| CCn1c2cc(OCCCCCCn3c4ccccc4c4ccncc43)ccc2c2ccnc(C)c21 | > 100 µM | 19 µM | 40.7 µM | 34.7 µM | 60.3 µM | > 100 µM | > 100 µM | 17.4 µM | 21.8 µM | – |
| CCCCn1c2cc(OCCCCn3c4ccccc4c4ccncc43)ccc2c2ccnc(C)c21 | 29.5 µM | 28.8 µM | 41.5 µM | 72.4 µM | 21.8 µM | 22.9 µM | 17.3 µM | 21.8 µM | 38 µM | – |
| Cc1nccc2c3ccc(OCCCCCCn4c5ccccc5c5ccncc54)cc3n(CCCc3ccccc3)c12 | 12.1 µM | 8.5 µM | 11.2 µM | 37.1 µM | 16.2 µM | 13.1 µM | 76.4 µM | 12.6 µM | 28.2 µM | – |
| COc1ccc(/C=C\c2cc(OC)c(OC)c(OC)c2)cc1OP(=O)(O)O | – | – | – | – | – | – | – | – | – | Activity (Chorioallantoic membrane): Active |
| Cc1nccc2c3ccc(OCCCCn4c5ccccc5c5ccnc(-c6ccccc6Cl)c54)cc3n(CCCc3ccccc3)c12 | 14.4 µM | 5.9 µM | 12.4 µM | 3.9 µM | 20.2 µM | 21.9 µM | 22.9 µM | 18.4 µM | 10.1 µM | – |
| COc1ccc(-c2nccc3c4ccccc4n(CCCCOc4ccc5c6ccnc(C)c6n(CCCc6ccccc6)c5c4)c23)cc1OC | 2.4 µM | 7.2 µM | 9.7 µM | 6.7 µM | 22.7 µM | 8.2 µM | 8.8 µM | 9.3 µM | 6.2 µM | – |
| CCn1c2cc(OCCCCn3c4ccccc4c4ccncc43)ccc2c2ccnc(C)c21 | > 100 µM | 19.4 µM | 41.5 µM | 30.7 µM | 37 µM | 27.4 µM | 19.8 µM | 37 µM | 16.5 µM | – |
| CCn1c2cc(OCCCCCCn3c4ccccc4c4ccnc(C)c43)ccc2c2ccnc(C)c21 | 74.6 µM | 75.2 µM | 44.7 µM | 74.6 µM | 36.2 µM | 75.2 µM | 11.2 µM | 61.4 µM | 51.1 µM | – |
| CCCCn1c2cc(OCCCCCn3c4ccccc4c4ccnc(C)c43)ccc2c2ccnc(C)c21 | > 100 µM | > 100 µM | > 100 µM | 50.8 µM | 10.1 µM | 11.6 µM | 14.3 µM | > 100 µM | 12.4 µM | – |
| O=P1(N(CCCl)CCCl)NCCCO1 (stereo unspecified) [CYCLOPHOSPHAMIDE ANHYDROUS] | – | – | – | – | – | – | – | – | – | inhibition in vivo at 30 mg/kg (Sarcoma-180 [14]): 82.5%; inhibition in vivo at 30 mg/kg [15]: 80.7% |
| Cc1nccc2c3ccc(OCCCCn4c5ccccc5c5ccncc54)cc3n(CCCc3ccccc3)c12.Cl | 9.7 µM | 4.5 µM | 8.5 µM | 33.4 µM | 15.9 µM | 10.7 µM | 13.8 µM | 9.5 µM | 9.6 µM | LD50 at 14 days [3]: 50 mg/kg; Activity (Mus musculus [4]): Non-Toxic; Activity (Mus musculus [5]): Non-Toxic; Activity (Mus musculus [6]): Non-Toxic; Activity (Mus musculus [7]): Non-Toxic; Activity (Mus musculus [8]): Toxic; Activity (Mus musculus [9]): Non-Toxic; Activity (Mus musculus [10]): Non-Toxic; Activity (Mus musculus [11]): Non-Toxic; inhibition in vivo at 10 mg/kg (Sarcoma-180 [12]): 33.5% |
| Cc1nccc2c3ccc(OCCCCn4c5ccccc5c5ccnc(-c6cccnc6)c54)cc3n(CCCc3ccccc3)c12 | 10.7 µM | 29.8 µM | 4.2 µM | 18.9 µM | 11.2 µM | 7.2 µM | 22.9 µM | 12.9 µM | 9.4 µM | – |
| Cc1nccc2c3ccc(OCCCCn4c5ccccc5c5ccnc(C(C)C)c54)cc3n(CCCc3ccccc3)c12 | 46.2 µM | 14.4 µM | 37.8 µM | 23.8 µM | 12.1 µM | 18.5 µM | 28.1 µM | 16.2 µM | 10.8 µM | – |
| CCCCn1c2cc(OCCCCCn3c4ccccc4c4ccncc43)ccc2c2ccnc(C)c21 | 65.1 µM | 16.7 µM | > 100 µM | > 100 µM | 32.6 µM | 31.1 µM | 65.1 µM | > 100 µM | > 100 µM | – |
| COc1cc(-c2nccc3c4ccccc4n(CCCCOc4ccc5c6ccnc(C)c6n(CCCc6ccccc6)c5c4)c23)cc(OC)c1OC | 24.9 µM | 11.7 µM | 18.2 µM | 7.1 µM | 3.9 µM | 14.1 µM | 10.3 µM | 9.7 µM | 8.7 µM | – |
| CCCCn1c2cc(OCCCCCCn3c4ccccc4c4ccncc43)ccc2c2ccnc(C)c21 | 51.7 µM | > 100 µM | > 100 µM | 78.3 µM | > 100 µM | > 100 µM | > 100 µM | > 100 µM | 46.1 µM | – |
| Cc1nccc2c3ccccc3n(CCCCCCOc3ccc4c5ccnc(C)c5n(CCCc5ccccc5)c4c3)c12 | 14.1 µM | 11.7 µM | 12.5 µM | 15.8 µM | 28.1 µM | 16.1 µM | 19.4 µM | 15.1 µM | 14.1 µM | – |
| CCn1c2cc(OCCCCCn3c4ccccc4c4ccnc(C)c43)ccc2c2ccnc(C)c21 | 112 µM | 56.3 µM | 35.4 µM | 31.5 µM | 14.9 µM | 70.6 µM | 30.8 µM | 46.6 µM | > 100 µM | – |
